Where no end group is shown, it is not given here.
Assays:
[1] = tested on: CCR2 gene expression in 22Rv1 prostate cancer cells; assay: CCR2 expression by qRT-PCR; type: cell-based; conditions: 22Rv1 cells, 5 μM (noncytotoxic), vs PBS, n = 3
Summary of the method: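 22Rv1 cells kept in RPMI-1640 with 10% FBS and 1% penicillin-streptomycin at 37 °C, 5% CO2, treated with test compound at 5 μM or PBS. cDNA made with an RT2 first-strand kit and amplified with RT2 SYBR Green qPCR master mix. Relative expression vs Actb or GAPDH housekeeping gene by the 2ΔΔCq method. n = 3, mean ± SEM.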

[2] = tested on: 22Rv1 prostate cancer cells; type: cell-based; conditions: 72 h
[3] = tested on: PC3 prostate cancer cells; assay: In vitro cytotoxicity; type: cell-based; conditions: 72 h
[4] = tested on: WEHI 274.1 murine monocytes; assay: Chemotaxis assay; type: cell-based; conditions: 1000 μM, 4 h, transwell 8 μm pores, Pico Green, n = 5, mean ± SEM
[5] = tested on: WEHI 274.1 murine monocytes; assay: In vitro cell viability; conditions: MTS assay, varying concentrations, 24 and 72 h, n = 6
Zeta potential analysis = type: physicochemical; conditions: 100 μM in water, n = 3
Summary of the method: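 Micelles made by methanol thin-film evaporation, overnight vacuum drying and 30 min hydration at 80 °C, then cooled to room temperature. Zeta potential measured on 100 μM micelles dissolved in water, n = 3.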

## CYNSLVFRIRNSTQRKYRASISTK-OH [scrambled peptide]
[1]
  downregulation of CCR2 gene expression: unappreciable CCR2 changes
[2]
  IC50: 76.1 ± 15.8 µM
[3]
  IC50: > 100 µM
[4]
  migrated monocytes (DNA quantification): 13.9 ± 2.8 ng DNA/mL
[5]
  cell viability of monocytes: no decrease in cell viability
Zeta potential analysis
  zeta potential: 7.2 ± 3.4 mV
